Seven compounds from ChEMBL document CHEMBL1141780, “Diterpenoid, steroid, and triterpenoid agonists of liver X receptors from diversified terrestrial plants and marine sources” (J Nat Prod, 2005) can be followed below.

The first experiment concerns the target T1, Oxysterols receptor LXR-beta (Homo sapiens) (UniProt P55055).
T1 sequence (whole entry): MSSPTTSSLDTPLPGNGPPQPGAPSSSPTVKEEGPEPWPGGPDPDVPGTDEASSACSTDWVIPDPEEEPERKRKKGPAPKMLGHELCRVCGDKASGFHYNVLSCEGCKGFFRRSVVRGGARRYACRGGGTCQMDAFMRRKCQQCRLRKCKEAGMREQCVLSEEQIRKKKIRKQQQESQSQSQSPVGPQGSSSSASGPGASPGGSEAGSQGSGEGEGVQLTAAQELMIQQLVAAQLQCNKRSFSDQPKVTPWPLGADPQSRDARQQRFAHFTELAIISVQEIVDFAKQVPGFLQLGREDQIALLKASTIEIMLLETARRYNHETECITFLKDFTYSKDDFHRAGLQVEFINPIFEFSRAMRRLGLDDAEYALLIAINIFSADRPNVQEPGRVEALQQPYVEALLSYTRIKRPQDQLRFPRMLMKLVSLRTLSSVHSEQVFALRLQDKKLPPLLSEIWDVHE
Description: Activity of human recombinant LXRbeta ligand binding domain-mediated transcriptional activity in human HEK293 cells with Gal4 reporter plasmid by luciferase reporter assay. The experiment is classed as cell-based.
Conditions: not given
The gist of the method:
(§1)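 Cell-based transactivation in HEK-293 cells with chimeric constructs: yeast Gal4 DNA-binding domain fused to the hinge region and LBD of LXRα or LXRβ. Agonist activity is read as fold induction over DMSO control.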
A general note: In a reporter assay the amount or activity of a reporter protein is the signal.
On to `CCCc1c(OCCCSc2ccc(CC(=O)O)cc2Cl)ccc2c(C(F)(F)F)noc12`, for which the fold change (FC) was 35.
For the compound `CC(=O)Oc1ccc2c(c1)[C@@]1(C)CCC[C@](C)(C(=O)OC(=O)[C@@]3(C)CCC[C@]4(C)c5cc(OC(C)=O)ccc5CC[C@@H]34)[C@@H]1CC2` [ACETYL PODOCARPIC ACID ANHYDRIDE], the fold change (FC) came to 85.
Take `CC(C)CC[C@@H](O)[C@@H](C)[C@H]1CC[C@H]2[C@@H]3CC=C4C[C@@H](O)CC[C@]4(C)[C@H]3CC[C@]12C` [22(R)-HYDROXYCHOLESTEROL]: the fold change (FC) is 8.

A further experiment concerns the target T1, Oxysterols receptor LXR-beta (Homo sapiens). Nature of the experiment: Displacement of [3H2]F3-methyl AA from human recombinant LXRbeta expressed in Escherichia coli BL21 cells at 100 uM.
Conditions: not given
Take `CC(C)CC[C@@H](O)[C@@H](C)[C@H]1CC[C@H]2[C@@H]3CC=C4C[C@@H](O)CC[C@]4(C)[C@H]3CC[C@]12C` [22(R)-HYDROXYCHOLESTEROL]: the Activity is 60%.

A further experiment has as its target T2, Oxysterols receptor LXR-beta (Homo sapiens, UniProt P55055).
T2 sequence (P55055 whole entry): T1 sequence (whole entry)
Description: Agonist activity at human recombinant LXRbeta expressed in Escherichia coli BL21 cells assessed as association of recombinant SRC1 to LXRbeta ligand binding domain by HTRF assay.
Conditions: not given
For orientation: Time-resolved FRET reads energy transfer from a long-lived donor to a nearby acceptor.
As to `C=C(C)[C@@H]1CC[C@]2(C(=O)O)CC[C@]3(C)[C@H](CC[C@@H]4[C@@]5(C)CC[C@H](O)C(C)(C)[C@@H]5CC[C@]43C)[C@@H]12` [BETULINIC ACID], the EC50 – broadly, the concentration needed to bring the measured effect to its halfway point – was more than 50000 nM.
`C/C(=C\CC[C@@H](C)[C@H]1CC[C@@]2(C)[C@@H]3CC=C4[C@@H](CC[C@@H](O)C4(C)C)[C@]3(C)CC[C@]12C)C(=O)O` [ROSACEA ACID B]: the EC50 was more than 50000 nM.
In the case of `C=C[C@@]1(C)CC=C2[C@@H](CC[C@@H]3[C@](C)(CO)CCC[C@@]23C)C1`, the EC50 is more than 50000 nM.
Same read-out and setting: to `C[C@]1(C(=O)O)CCC[C@]2(C)c3cc(O)ccc3CC[C@@H]12` [PODOCARIC ACID] belongs more than 50000 nM; to `CC(=O)Oc1ccc2c(c1)[C@@]1(C)CCC[C@](C)(C(=O)OC(=O)[C@@]3(C)CCC[C@]4(C)c5cc(OC(C)=O)ccc5CC[C@@H]34)[C@@H]1CC2` [ACETYL PODOCARPIC ACID ANHYDRIDE], less than 3 nM; to `CC(C)CC[C@@H](O)[C@@H](C)[C@H]1CC[C@H]2[C@@H]3CC=C4C[C@@H](O)CC[C@]4(C)[C@H]3CC[C@]12C` [22(R)-HYDROXYCHOLESTEROL], more than 15000 nM.

The target in another experiment is T3, Oxysterols receptor LXR-alpha (Homo sapiens) (UniProt Q13133).
T3 sequence (whole entry): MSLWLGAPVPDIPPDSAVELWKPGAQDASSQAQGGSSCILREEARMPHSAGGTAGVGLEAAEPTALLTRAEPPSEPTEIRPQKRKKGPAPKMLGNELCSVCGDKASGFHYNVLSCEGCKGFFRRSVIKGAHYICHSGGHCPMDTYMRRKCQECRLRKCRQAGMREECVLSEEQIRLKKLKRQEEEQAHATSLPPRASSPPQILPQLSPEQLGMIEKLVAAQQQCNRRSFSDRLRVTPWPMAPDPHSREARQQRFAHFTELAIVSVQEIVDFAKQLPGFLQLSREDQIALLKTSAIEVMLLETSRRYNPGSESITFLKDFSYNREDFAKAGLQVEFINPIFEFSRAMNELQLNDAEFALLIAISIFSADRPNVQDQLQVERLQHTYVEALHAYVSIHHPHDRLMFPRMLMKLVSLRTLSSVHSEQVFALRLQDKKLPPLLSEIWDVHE
Nature of the experiment: Activity of human recombinant LXRalpha ligand binding domain-mediated transcriptional activity in human HEK293 cells with Gal4 reporter plasmid by luciferase reporter assay. The experiment is classed as cell-based.
Conditions: not given
Summed up: as §1
Take `CCCc1c(OCCCSc2ccc(CC(=O)O)cc2Cl)ccc2c(C(F)(F)F)noc12`: the fold change (FC) came out at 20.
Consider `CC(=O)Oc1ccc2c(c1)[C@@]1(C)CCC[C@](C)(C(=O)OC(=O)[C@@]3(C)CCC[C@]4(C)c5cc(OC(C)=O)ccc5CC[C@@H]34)[C@@H]1CC2` [ACETYL PODOCARPIC ACID ANHYDRIDE], for which the fold change (FC) was found to be 50.
As to `CC(C)CC[C@@H](O)[C@@H](C)[C@H]1CC[C@H]2[C@@H]3CC=C4C[C@@H](O)CC[C@]4(C)[C@H]3CC[C@]12C` [22(R)-HYDROXYCHOLESTEROL], the fold change (FC) is 4.

A further experiment concerns the target T4, Oxysterols receptor LXR-alpha (Homo sapiens, UniProt Q13133).
T4 sequence (Q13133 whole entry): T3 sequence (whole entry)
Description: Agonist activity at human recombinant LXRalpha expressed in Escherichia coli BL21 cells assessed as association of recombinant SRC1 to LXRalpha ligand binding domain by HTRF assay.
Conditions: not given
Take `C=C(C)[C@@H]1CC[C@]2(C(=O)O)CC[C@]3(C)[C@H](CC[C@@H]4[C@@]5(C)CC[C@H](O)C(C)(C)[C@@H]5CC[C@]43C)[C@@H]12` [BETULINIC ACID]: the EC50 was more than 50000 nM.
`C/C(=C\CC[C@@H](C)[C@H]1CC[C@@]2(C)[C@@H]3CC=C4[C@@H](CC[C@@H](O)C4(C)C)[C@]3(C)CC[C@]12C)C(=O)O` [ROSACEA ACID B]: the concentration giving a half-maximal response (EC50) was more than 50000 nM.
For `C=C[C@@]1(C)CC=C2[C@@H](CC[C@@H]3[C@](C)(CO)CCC[C@@]23C)C1`, the EC50 is 390 nM.
On the same count and under the same terms, then `C[C@]1(C(=O)O)CCC[C@]2(C)c3cc(O)ccc3CC[C@@H]12` [PODOCARIC ACID], with more than 50000 nM; and `CC(=O)Oc1ccc2c(c1)[C@@]1(C)CCC[C@](C)(C(=O)OC(=O)[C@@]3(C)CCC[C@]4(C)c5cc(OC(C)=O)ccc5CC[C@@H]34)[C@@H]1CC2` [ACETYL PODOCARPIC ACID ANHYDRIDE], with 1 nM; and `CC(C)CC[C@@H](O)[C@@H](C)[C@H]1CC[C@H]2[C@@H]3CC=C4C[C@@H](O)CC[C@]4(C)[C@H]3CC[C@]12C` [22(R)-HYDROXYCHOLESTEROL], with more than 15000 nM.

In the next experiment the target is T1, Oxysterols receptor LXR-beta (Homo sapiens). To be noted: BL21.
Consider `C=C(C)[C@@H]1CC[C@]2(C(=O)O)CC[C@]3(C)[C@H](CC[C@@H]4[C@@]5(C)CC[C@H](O)C(C)(C)[C@@H]5CC[C@]43C)[C@@H]12` [BETULINIC ACID], for which the LC50 (usually the concentration that kills 50% of the test population) was more than 25000 nM.
`C/C(=C\CC[C@@H](C)[C@H]1CC[C@@]2(C)[C@@H]3CC=C4[C@@H](CC[C@@H](O)C4(C)C)[C@]3(C)CC[C@]12C)C(=O)O` [ROSACEA ACID B] returned an LC50 of 390 nM.
On the same count and under the same terms, then `C=C[C@@]1(C)CC=C2[C@@H](CC[C@@H]3[C@](C)(CO)CCC[C@@]23C)C1`, with 730 nM; and `CCCc1c(OCCCSc2ccc(CC(=O)O)cc2Cl)ccc2c(C(F)(F)F)noc12`, with 25 nM; and `C[C@]1(C(=O)O)CCC[C@]2(C)c3cc(O)ccc3CC[C@@H]12` [PODOCARIC ACID], with more than 50000 nM.
As for `CC(=O)Oc1ccc2c(c1)[C@@]1(C)CCC[C@](C)(C(=O)OC(=O)[C@@]3(C)CCC[C@]4(C)c5cc(OC(C)=O)ccc5CC[C@@H]34)[C@@H]1CC2` [ACETYL PODOCARPIC ACID ANHYDRIDE], the LC50 stood at 1 nM.

Another experiment addresses T3, Oxysterols receptor LXR-alpha (Homo sapiens). Nature of the experiment: Displacement of [3H2]F3-methyl AA from human recombinant LXRalpha expressed in Escherichia coli BL21 cells at 100 uM.
Conditions: not given
With `CC(C)CC[C@@H](O)[C@@H](C)[C@H]1CC[C@H]2[C@@H]3CC=C4C[C@@H](O)CC[C@]4(C)[C@H]3CC[C@]12C` [22(R)-HYDROXYCHOLESTEROL], the Activity turned out to be 70%.
